According to ChEMBL document CHEMBL2401696, “Stereoselective synthesis and anti-proliferative effects on prostate cancer evaluation of 5-substituted-3,4-diphenylfuran-2-ones” (Eur J Med Chem, 2013):
Active and inactive are the calls of the source. The rule behind the calls is not given here.

Key:
[1] = test system: PC-3; test: Antiproliferative activity against human PC3 cells expressing SKP2 after 72 hrs by MTT assay; format: functional, cell-based; details: PC-3, 72 h
Method in brief: (§1)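 Cells (PC3 and its PCDNA- and SKP2-transfected lines, DU145) grown in RPMI 1640 with 10% FBS; G418 added for transfected lines. Exponential cells seeded 1 × 10⁴/well, 24 h at 37 °C, then fresh medium with compounds at several concentrations for 72 h. MTT 1–3 h at 37 °C, dissolved in 4% HCl/96% isopropanol, absorbance 570 nm. Triplicate per concentration; IC50 from dose–response curves.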

[2] = test system: PC-3; test: Antiproliferative activity against human PC3 cells expressing PCDNA after 72 hrs by MTT assay; format: functional, cell-based; details: PC-3, 72 h; method in brief: as §1
[3] = test system: PC-3; test: Antiproliferative activity against human PC3 cells after 72 hrs by MTT assay; format: functional, cell-based; details: PC-3, 72 h; method in brief: as §1
[4] = target: T1, Prostaglandin G/H synthase 2 (Ovis aries, UniProt P79208); test: Inhibition of ovine COX-2 assessed as using arachidonic acid as substrate preincubated for 5 mins prior to substrate addition measured […] by enzyme immunoassay
T1 sequence (P79208 whole entry): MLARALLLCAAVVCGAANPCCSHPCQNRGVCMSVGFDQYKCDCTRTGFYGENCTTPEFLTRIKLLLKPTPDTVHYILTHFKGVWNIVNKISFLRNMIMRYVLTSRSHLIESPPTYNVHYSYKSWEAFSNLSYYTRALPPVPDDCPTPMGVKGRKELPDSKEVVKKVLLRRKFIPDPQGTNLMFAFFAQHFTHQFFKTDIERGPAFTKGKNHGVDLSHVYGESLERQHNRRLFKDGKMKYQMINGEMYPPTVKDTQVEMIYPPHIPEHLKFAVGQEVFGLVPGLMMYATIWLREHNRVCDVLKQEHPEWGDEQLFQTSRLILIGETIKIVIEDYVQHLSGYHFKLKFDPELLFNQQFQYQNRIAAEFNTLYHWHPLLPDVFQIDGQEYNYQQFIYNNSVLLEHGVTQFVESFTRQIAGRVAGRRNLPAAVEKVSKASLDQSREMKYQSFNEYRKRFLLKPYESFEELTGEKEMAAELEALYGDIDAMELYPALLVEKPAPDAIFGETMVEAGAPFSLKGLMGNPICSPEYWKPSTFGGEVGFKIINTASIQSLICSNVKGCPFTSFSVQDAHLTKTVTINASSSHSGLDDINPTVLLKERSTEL

[5] = test system: DU-145; test: Antiproliferative activity against human DU145 cells after 72 hrs by MTT assay; format: functional, cell-based; details: DU-145, 72 h; method in brief: as §1
[6] = target: T2, Prostaglandin G/H synthase 1 (Ovis aries) (UniProt P05979); test: Inhibition of ovine COX-1 assessed as using arachidonic acid as substrate at 10 uM preincubated for 5 mins prior to substrate addition […] by enzyme immunoassay relative to control
T2 sequence (whole entry): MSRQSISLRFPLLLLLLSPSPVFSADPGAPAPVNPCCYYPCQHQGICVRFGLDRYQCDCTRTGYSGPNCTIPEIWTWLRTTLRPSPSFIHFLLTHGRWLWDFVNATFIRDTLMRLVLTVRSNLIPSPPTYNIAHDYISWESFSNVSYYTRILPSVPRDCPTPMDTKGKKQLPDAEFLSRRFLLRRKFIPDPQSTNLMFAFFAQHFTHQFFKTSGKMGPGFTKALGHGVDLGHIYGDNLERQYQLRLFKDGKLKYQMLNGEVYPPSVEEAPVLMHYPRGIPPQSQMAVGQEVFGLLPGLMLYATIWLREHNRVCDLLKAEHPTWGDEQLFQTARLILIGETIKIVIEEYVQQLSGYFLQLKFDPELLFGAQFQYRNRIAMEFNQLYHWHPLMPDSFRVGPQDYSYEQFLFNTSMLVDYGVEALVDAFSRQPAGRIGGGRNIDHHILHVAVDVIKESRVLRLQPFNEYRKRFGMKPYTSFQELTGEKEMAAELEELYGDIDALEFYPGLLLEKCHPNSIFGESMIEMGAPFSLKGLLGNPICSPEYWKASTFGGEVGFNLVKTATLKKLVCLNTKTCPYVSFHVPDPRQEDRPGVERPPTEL

[7] = target: T3, Prostaglandin G/H synthase 2 (Ovis aries) (UniProt P79208); test: Inhibition of ovine COX-2 assessed as using arachidonic acid as substrate at 10 uM preincubated for 5 mins prior to substrate addition measured after 2 hrs by enzyme immunoassay relative to control; details: in the assay text read “after 2 mins” for “after 2 hrs”
T3 sequence (whole entry): T1 sequence (P79208 whole entry)
Method in brief: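 Ovine COX-1 or COX-2 with heme in 0.1 M Tris-HCl pH 8.0, 5 mM EDTA, 2 mM phenol; compound (0.001–100 µM final, DMSO stocks) preincubated 5 min at 37 °C, then arachidonic acid added, stopped with 1 M HCl after 2 min. PGF2α (SnCl2 reduction) quantified by competitive EIA at 412 nm; % inhibition vs controls; mean of two determinations.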

[8] = target: T3, Prostaglandin G/H synthase 2 (Ovis aries); test: Inhibition of ovine COX-2 assessed as using arachidonic acid as substrate at 10 uM preincubated for 5 mins prior to substrate addition measured after 2 mins by enzyme immunoassay relative to control
[9] = target: T4, Prostaglandin G/H synthase 1 (Ovis aries, UniProt P05979); test: Inhibition of ovine COX-1 assessed as using arachidonic acid as substrate preincubated for 5 mins prior to substrate addition […] by enzyme immunoassay
T4 sequence (P05979 whole entry): T2 sequence (whole entry)

[10] = test system: DU-145; test: Cell cycle arrest in human DU145 cells assessed as accumulation at G2/M phase at 5 uM after 12 hrs by propidium iodide staining-based flow cytometric analysis (reference value: 10.97%); format: functional
[11] = test system: DU-145; test: Cell cycle arrest in human DU145 cells assessed as accumulation at S phase at 5 uM after 12 hrs by propidium iodide staining-based flow cytometric analysis (reference value: 44.93%); format: functional
[12] = test system: DU-145; test: Cell cycle arrest in human DU145 cells assessed as accumulation at S phase at 15 uM after 12 hrs by propidium iodide staining-based flow cytometric analysis (reference value: 44.93%); format: functional
[13] = test system: DU-145; test: Cell cycle arrest in human DU145 cells assessed as accumulation at G0/G1 phase after 12 hrs by propidium iodide staining-based flow cytometric analysis; format: functional
[14] = test system: DU-145; test: Induction of apoptosis in human DU145 cells assessed as formation of apoptotic bodies at 5 to 20 uM after 48 hrs by DAPI staining-based fluorescence microscopic analysis; format: functional, cell-based
Method in brief: (§2)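 DU145 seeded 2 × 10⁴ per 60-mm plate, 24 h, then treated 48 h; PBS-washed twice, fixed 3.7% paraformaldehyde 10 min at room temperature, DAPI-stained 10 min at room temperature; nuclei scored for chromatin condensation and apoptotic bodies.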

[15] = test system: DU-145; test: Cell cycle arrest in human DU145 cells assessed as accumulation at S phase at 20 uM after 12 hrs by propidium iodide staining-based flow cytometric analysis (reference value: 44.93%); format: functional
[16] = test system: DU-145; test: Cell cycle arrest in human DU145 cells assessed as accumulation at G0/G1 phase at 5 uM after 12 hrs by propidium iodide staining-based flow cytometric analysis (reference value: 40.91%); format: functional
[17] = test system: DU-145; test: Cell cycle arrest in human DU145 cells assessed as accumulation at G2/M phase at 15 uM after 12 hrs by propidium iodide staining-based flow cytometric analysis (reference value: 10.97%); format: functional
[18] = test system: DU-145; test: Cell cycle arrest in human DU145 cells assessed as accumulation at G2/M phase at 20 uM after 12 hrs by propidium iodide staining-based flow cytometric analysis (reference value: 10.97%); format: functional
[19] = test system: DU-145; test: Cell cycle arrest in human DU145 cells assessed as accumulation at G0/G1 phase at 15 uM after 12 hrs by propidium iodide staining-based flow cytometric analysis (reference value: 40.91%); format: functional
[20] = test system: DU-145; test: Induction of apoptosis in human DU145 cells assessed as chromosomal condensation at 5 to 20 uM after 48 hrs by DAPI staining-based fluorescence microscopic analysis; format: functional, cell-based; method in brief: as §2
[21] = test system: DU-145; test: Cell cycle arrest in human DU145 cells assessed as accumulation at G0/G1 phase at 20 uM after 12 hrs by propidium iodide staining-based flow cytometric analysis (reference value: 40.91%); format: functional

| IC50 [1] | IC50 [2] | IC50 [3] | IC50 [4] | IC50 [5] | inhibition [6] | inhibition [7] | inhibition [8] | Structure (SMILES) | also measured |
| --- | --- | --- | --- | --- | --- | --- | --- | --- | --- |
| 5.09 µM | 5.17 µM | 20 µM | 12.1 µM | 25 µM |  | 43.3% |  | COC1(C)OC(=O)C(c2ccccc2Cl)=C1c1ccc(S(C)(=O)=O)cc1 (stereo not given) | Activity [10]: 10.97%; Activity [11]: 43.24%; Activity [12]: 29.17%; Activity [13]: Dose-dependent effect; Activity [14]: Active; Activity [15]: 27.26%; Activity [16]: 42.22%; Activity [17]: 7.53%; Activity [18]: 6.28%; Activity [19]: 60%; Activity [20]: Active; Activity [21]: 64.51% |
| 10.7 µM | > 50 µM | > 50 µM | 17.6 µM | > 50 µM |  | 43.6% |  | COc1cc(/C=C2\OC(=O)C(c3ccc(F)cc3)=C2c2ccc(S(C)(=O)=O)cc2)ccc1O |  |
| > 50 µM | > 50 µM |  |  |  | 61.2% | inactive |  | COc1ccc(/C=C2\OC(=O)C(c3ccccc3Cl)=C2c2ccc(S(C)(=O)=O)cc2)cc1 | IC50 [9]: 8.5 µM |
| > 50 µM | > 50 µM |  |  |  | 65.9% | 16.7% |  | COc1ccc(/C=C2\OC(=O)C(c3ccccc3)=C2c2ccc(S(C)(=O)=O)cc2)cc1 | IC50 [9]: 8.2 µM |

Second part, the molecule before the results:

| Structure (SMILES) | IC50 [1] | IC50 [2] | IC50 [3] | IC50 [4] | IC50 [5] | inhibition [6] | inhibition [7] | inhibition [8] | also measured |
| --- | --- | --- | --- | --- | --- | --- | --- | --- | --- |
| COc1ccccc1/C=C1\OC(=O)C(c2ccc(F)cc2)=C1c1ccc(S(C)(=O)=O)cc1 | 25.1 µM | 18.2 µM | > 50 µM | 13.9 µM | > 50 µM | inactive | 45.6% |  |  |
| CS(=O)(=O)c1ccc(C2=C(c3ccccc3Cl)C(=O)O/C2=C\c2ccccc2)cc1 | 5.48 µM | > 50 µM | > 50 µM | 7.3 µM | > 50 µM |  | 59.1% |  |  |
| CC(C)=C1OC(=O)C(c2ccccc2Cl)=C1c1ccc(S(C)(=O)=O)cc1 | 15.4 µM | 40.5 µM | > 50 µM |  | > 50 µM | 18.6% |  | 24.1% |  |
| COc1ccccc1/C=C1\OC(=O)C(c2ccccc2)=C1c1ccc(S(C)(=O)=O)cc1 | > 90 µM | > 80 µM |  | 3 µM |  | 71% |  | 72.6% | IC50 [9]: 3.1 µM |
| COc1ccccc1/C=C1\OC(=O)C(c2ccccc2Cl)=C1c1ccc(S(C)(=O)=O)cc1 | 45.8 µM | 25.5 µM | > 50 µM | 14.6 µM | > 50 µM | inactive |  | 44.2% |  |
| CS(=O)(=O)c1ccc(C2=C(c3ccc(F)cc3)C(=O)OC2)cc1 | > 50 µM | > 50 µM |  | 9.2 µM |  | 28.5% | 66.9% |  |  |
| CS(=O)(=O)c1ccc(C2=C(c3ccccc3Cl)C(=O)O/C2=C\c2cccc([N+](=O)[O-])c2)cc1 | > 50 µM | > 50 µM |  | 7.1 µM |  | 7.01% |  | 59.2% |  |
| CS(=O)(=O)c1ccc(C2=C(c3ccccc3Cl)C(=O)O/C2=C\c2ccc(Cl)cc2)cc1 | > 50 µM | > 50 µM |  |  |  | inactive |  | 32.7% |  |
